A word on the IC50: it is the concentration that gives 50% inhibition. As a reminder, the CC50 is the concentration giving 50% cytotoxicity.

A short description of data set [1]: Antiviral activity against Enterovirus 71 BrCr infected in African green monkey Vero cells assessed as inhibition of virus-induced cytopathic effect after 4 days by MTT assay. The class given is functional, cell-based, Human enterovirus 71 (strain BRCR). The procedure, abridged:
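EV71 strain BrCr grown in Vero cells kept in DMEM with 2% FBS; titer by TCID50 end-point dilution. Vero cells inoculated with 100 × TCID50 virus plus serially diluted compounds (DMSO stocks); ribavirin positive control. After four days, morphology checked by light microscopy and viability by MTT to give CPE inhibition rate; IC50 by Forecast function. Mean ± SD, three independent assays, quadruplicate per concentration.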

Data set [2] can be described thus: Selectivity index, ratio of CC50 for African green monkey Vero cells to IC50 for Enterovirus 71 BrCr. In kind it is functional. The procedure, abridged:
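SI computed as CC50 (Vero, 4-day MTT) divided by IC50 (EV71 BrCr CPE inhibition, 100 × TCID50, 4-day MTT) for each compound.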

Data set [3] is described as follows: Cytotoxicity against African green monkey Vero cells after 4 days by MTT assay. The following applies: chlorocebus sabaeus. In kind it is cell-based. Put shortly:
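Vero cells treated or untreated with serially diluted compounds (100 mM DMSO stocks) for four days, viability read by MTT; CC50 calculated by Forecast function. Mean ± SD of three independent assays, each concentration in quadruplicate.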
For orientation: Formazan colour is commonly taken as a measure of viable cells.

The mark [4] stands for this setting: Enterovirus A, Vero, 96 h, read-out: IC50.

Some results are limits rather than exact numbers.

As to `CC(=O)C[C@H]1[C@@H]2C[C@]3(CC=C(C)C)C(=O)[C@@]1(C(=O)c1ccccc1)C(=O)[C@@](CC=C(C)C)(C3=O)C2(C)C`, the IC50 in data set [1] (setting [4]) was 31.1 µM. In data set [2], the “Ratio CC50/IC50” value is 1.5. This compound gave a CC50 at 96 h in data set [3] of 47 µM.
Take `CC(=O)C[C@@H]1[C@@H]2C[C@]3(CC=C(C)C)C(=O)[C@@]1(C(=O)c1ccc(O)c(O)c1)C(=O)[C@@](CC=C(C)C)(C3=O)C2(C)C`: the IC50 result in data set [1] (vero) is on record as “Not Active”.
Same read-out and setting: in the case of `CC(C)=CCC/C(C)=C/C[C@@H]1C[C@@]2(CC=C(C)C)C(=O)[C@H](C(=O)C(C(=O)c3ccccc3)=C2O)C1(C)C` it was “Not Active”.
For the compound `CC(C)=CCC/C(C)=C/C[C@@H]1C[C@@]2(CC=C(C)C)C(=O)C(OC(=O)c3ccccc3)=C(O)[C@H](C2=O)C1(C)C`, the IC50 in data set [1] (setting [4]) stood at 16.1 µM. Further, the “Ratio CC50/IC50” value in data set [2] is given as 2.4. It took 37.8 µM to reach half-maximal cytotoxicity in data set [3] (CC50 at 96 h).
With `C=C(C)C(=O)CC/C(C)=C/C[C@@H]1C[C@@]2(CC=C(C)C)C(=O)[C@H](C(=O)C(C(=O)c3ccccc3)=C2O)C1(C)C`, the IC50 result in data set [1] (vero) is listed as “Not Active”.
The same measure, in the same setting: as for `C=C(CCC=C(C)C)C(=O)C[C@H]1C[C@@]2(CC=C(C)C)C(=O)[C@H](C(=O)C(C(=O)c3ccccc3)=C2O)C1(C)C`, the entry is “Not Active”; as for `CC(C)=CC[C@@]12C[C@@H](C)C(C)(C)[C@@H](C(=O)C(C(=O)c3ccccc3)=C1O)C2=O`, “Not Active”; as for `C=C(C)[C@@H](O)CC/C(C)=C/C[C@@H]1C[C@@]2(CC=C(C)C)C(=O)[C@H](C(=O)C(C(=O)c3ccccc3)=C2O)C1(C)C`, “Not Active”.
The same measure, in the same setting: as for `CC(C)=CCC/C(C)=C/C[C@H]1C[C@@]23C[C@@H](C(C)(C)O)OC2=C(C(=O)c2ccccc2)C(=O)[C@H](C3=O)C1(C)C`, the entry is “Not Active”; as for `CC(C)=CCC/C(C)=C/C[C@H]1C[C@@]23C[C@H](O)C(C)(C)OC2=C(C(=O)c2ccccc2)C(=O)[C@H](C3=O)C1(C)C`, “Not Active”; as for `C=C(C)[C@H](O)CC/C(C)=C/C[C@H]1C[C@@]2(CC=C(C)C)C(=O)[C@](CC=C(C)C)(C(=O)C(C(=O)c3ccc(O)c(O)c3)=C2O)C1(C)C`, “Not Active”.
With `CC(C)=CCC/C(C)=C/C[C@H]1C[C@@]2(CC=C(C)C)C(=O)[C@](CC=C(C)C)(C(=O)C(C(=O)c3cccc(O)c3)=C2O)C1(C)C`, the IC50 entry in data set [1] (vero) was “Not Active”.
The same measure, in the same setting: as for `COc1cc(O)c2c(=O)c3c(O)cc(O)c(OC)c3oc2c1`, the entry is “Not Active”; as for `COc1cc(O)c2c(=O)c3cc(CC=C(C)C)c(O)c(O)c3oc2c1C/C=C(\C)CCC=C(C)C`, “Not Active”.
`COc1c(CC=C(C)C)c(O)c2c(=O)c3ccc(O)c(O)c3oc2c1CC=C(C)C` [DULXANTHONE B]: the IC50 entry in data set [1] (vero) is “Not Active”.
For `CC(C)=CCC/C(C)=C/C[C@@H]1C[C@]2(CC=C(C)C)C(=O)[C@@](CC=C(C)C)(C(=O)C(C(=O)c3ccc(O)c(O)c3)=C2O)[C@@]1(C)CCC=C(C)C` [OBLONGIFOLIN C], the IC50 result in data set [1] (vero) is reported as “Not Active”.
Take `NC(=O)c1ncn([C@@H]2O[C@H](CO)[C@@H](O)[C@H]2O)n1` [RIBAVIRIN]: the IC50 in data set [1] (setting [4]) stood at 253 µM. In addition, the “Ratio CC50/IC50” value in data set [2] was greater than 4. The same compound returned a CC50 at 96 h in data set [3] greater than 1000 µM.

Source of the values: ChEMBL document CHEMBL3232875, “Prenylated benzoylphloroglucinols and xanthones from the leaves of Garcinia oblongifolia with antienteroviral activity” (J Nat Prod, 2014).
